CHOP inhibitor: CHOP inhibition in unfolded protein response | inhibition, % at 10 µM | CHO-K1 CHOP-promoter luciferase, tunicamycin-induced, 15-18 h | 220,000 compounds, 3.8% hits;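 active = compounds that reduced the stress-induced luciferase reporter signal by more than about 70% of percent inhibition, limit read from the data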
UPR XBP1 act: adaptive UPR (XBP1) activation; 330,000 compounds, 0.33% hits; CHO-XBP1 luciferase reporter, IRE1-XBP1 UPR activation, luminescence; percent of tunicamycin response, DMSO as zero; activation, % at 20 µM;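 active = versus positive control, 20 µM dose yields 30% or more activation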
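incubation = overnight seeding at 37 °C, 6 h compound treatment at 37 °C | assay system = CHO-XBP1 cells stably carrying IRE1-XBP1-driven luciferase reporter | input = 1000 cells per well | detection = luciferase luminescence | dosing = single point, 20 µM final compound, 1% DMSO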
Jurkat NFkB inh: lowers PMA/ionomycin-induced NF-kB signal in Jurkat cells; PMA/ionomycin-induced NF-kB luciferase reporter, luminescence; inhibition, % at 4 µM; 330,000 compounds, 0.53% hits; AID 435003; in the data active = inhibition above about 50%
CHOP UPR activ: activators of apoptotic arm of unfolded protein response (CHOP); CHO-CHOP luciferase reporter, UPR activation, luminescence; percent of tunicamycin response over DMSO baseline; activation, % at 10 µM; 330,000 compounds, 0.34% hits;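 active = at 10 µM dose, activation of 40% or more, normalized to positive control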
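assay system = CHO CHOP reporter cells | amount = 500 CHO-CHOP cells per well | buffer or medium = F12 with 10% FBS | incubation = 16-18 h cell attachment, then 6 h compound exposure, 37 °C | detection = luminescence read with Steady-Glo | read-out = percent activation relative to tunicamycin control | controls = tunicamycin high control, DMSO low control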
697 NFkB inh: inhibitors of the PMA/ionomycin-induced NF-kB reporter in 697 B cells. 697 B-cell NF-kB luciferase reporter, 16 h. inhibition, % at 4 µM. 330,000 compounds, 0.33% hits. AID 435022; in the data active = inhibition above about 35%
Jurkat NFkB conf: lowers PMA/ionomycin-induced NF-kB signal in Jurkat cells | shares compounds with Jurkat NFkB inh | Jurkat NF-kB luciferase, 16 h | inhibition, % at 4 µM | 2,700 compounds, 27% hits | AID 435020;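 active = inhibition reaching about 45% at 4 µM in either replicate, limit read from the data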
Large screens that a line does not name were inactive (follow-up assays come after a bar, where shown). The sample as a whole holds a higher share of hits than the screen did.

O=C(/C=C/C=C/c1ccccc1)c1ccco1	none
COc1cc(Br)cc(/C=C/c2ccc3cccc(O)c3n2)c1OC	none (no result: CHOP inhibitor)
CN(C)c1ccc(C(CN)c2c[nH]c3ccccc23)cc1 (configuration not stated)	none
Nc1ccc(N=Nc2ccccc2)c2cccnc12	Jurkat NFkB inh 84 (no result: CHOP inhibitor) | Jurkat NFkB conf inactive
CN(c1ccccc1)S(=O)(=O)c1ccc(NC(=O)c2ccccc2)cc1	none
O=C(Nc1ccc2c(c1)OCCO2)Nc1ccc2c(c1)OCO2	none | Jurkat NFkB conf inactive
Cc1ccc(NC(=O)c2cc(-c3ccco3)on2)cc1	none
CCN1CCN(c2nnc(-c3ccccc3)c3ccccc23)CC1	none (no result: CHOP inhibitor)
COc1ccccc1N1CCN(c2ccnc3cc(Cl)ccc23)CC1	Jurkat NFkB inh 67.7 (no result: CHOP inhibitor) | Jurkat NFkB conf inactive
CCC(=O)Nc1cc(ON=C(C)C)cc([N+](=O)[O-])c1	none (no result: UPR XBP1 act, Jurkat NFkB inh, CHOP UPR activ, 697 NFkB inh)
C/C(=N\NC(=O)c1cc(C)nc2ccccc12)c1ccccn1	Jurkat NFkB inh 95, CHOP UPR activ 85 (no result: CHOP inhibitor) | Jurkat NFkB conf 45
O=C1CC(c2ccc(O)cc2)Oc2cc(O)cc(O)c21 (configuration not stated)	none
CCOc1cc(-c2cc(-c3ccc(C)cc3)nc(N)c2C#N)ccc1O	CHOP inhibitor 70.1, Jurkat NFkB inh 51.1 | Jurkat NFkB conf inactive
COc1ccc(NC(=O)/C(Cl)=C(/Cl)S(=O)Cc2ccccc2)cn1 (configuration not stated)	Jurkat NFkB inh 95 (no result: CHOP inhibitor) | Jurkat NFkB conf 98
COc1cccc(/C=N/Nc2ncnc3c2ncn3Cc2ccccc2)c1O	Jurkat NFkB inh 63 | Jurkat NFkB conf 67
CCc1nc2nc(C)c(NS(=O)(=O)c3ccc(Cl)cc3)c(=O)n2[nH]1	none (no result: CHOP inhibitor)
CC(C)N=c1cc2n(-c3ccc(Cl)cc3)c3ccccc3nc-2cc1Nc1ccc(Cl)cc1	Jurkat NFkB inh 73 (no result: CHOP inhibitor) | Jurkat NFkB conf inactive
COc1ccccc1/C=N/N1C(=O)C(CC(=O)Nc2ccc([N+](=O)[O-])cc2OC)SC1=Nc1cccc(C)c1C (configuration not stated)	Jurkat NFkB inh 69 | Jurkat NFkB conf inactive
COc1cccc(CNC(=O)CCCC(=O)NC(C)CCc2ccccc2)c1 (configuration not stated)	none (no result: CHOP inhibitor)
Cn1c(=O)oc2cc(S(=O)(=O)N3CCCc4ccccc43)ccc21	Jurkat NFkB inh 55.4 (no result: CHOP inhibitor) | Jurkat NFkB conf inactive
CCCCN1C(=O)/C(=C(/C#N)C(=O)N2CCCC2)c2ccccc21	none
COc1ccc(Nc2sc(C(=O)c3ccc(Cl)cc3)c(N)c2C(=O)Nc2ccccc2OC)cc1	none
N/C(=C\C(=O)c1cc(Cl)ccc1O)C(Cl)(Cl)Cl	Jurkat NFkB inh 64 | Jurkat NFkB conf inactive
O=S(=O)(c1ccc(Cl)cc1)N1c2ccccc2Oc2nc3ccccc3nc21	none
COC(=O)[C@H](Cc1ccccc1)NC(=O)C1CCN(C(=O)[C@H](C)NS(=O)(=O)c2ccc(C)cc2)CC1	none (no result: CHOP inhibitor)
Cn1c(N)c(C(=O)COC(=O)/C=C/c2ccc(S(=O)(=O)N3CCOCC3)cc2)c(=O)n(C)c1=O	none
Cc1ccc(Cn2c(=N)n(CC(O)COc3ccccc3)c3ccccc32)cc1 (configuration not stated)	Jurkat NFkB inh 53 | Jurkat NFkB conf inactive
Cn1ccc(C(=O)N/N=C/c2ccncc2)n1	none (no result: CHOP inhibitor)
Cc1ccccc1OCC(=O)Nc1c2c(nn1C(C)(C)C)CS(=O)(=O)C2	none (no result: CHOP inhibitor)
CCOC(=O)c1[nH]c(C)c(C(=O)Nc2ccc(C)cc2C)c1C	Jurkat NFkB inh 52.6 (no result: CHOP inhibitor) | Jurkat NFkB conf inactive
COc1cc(CN(C2CC2)S(=O)(=O)c2ccccc2Br)cc(OC)c1	none (no result: CHOP inhibitor, Jurkat NFkB inh)
CNS(=O)(=O)c1cccc(C(=O)OCc2csc(-c3ccccc3)n2)c1	none
Cc1noc(C)c1COc1cccc(C(=O)OCC(=O)N2CC(=O)Nc3ccccc32)c1	Jurkat NFkB inh 57.6 (no result: CHOP inhibitor) | Jurkat NFkB conf inactive
COc1ccc(C(=O)NCCSc2ccccc2)cc1	none | Jurkat NFkB conf inactive
CCOC(=O)c1c(C)[nH]c(C)c1C(=O)COC(=O)COc1ccc(Cl)c(C)c1	none (no result: CHOP inhibitor)
Cc1cccc(-c2noc(-c3ccc4c(c3)OCO4)n2)c1	none | Jurkat NFkB conf inactive
